From ChEMBL document CHEMBL5104118, “Structure-activity relationships of hydrophobic alkyl acrylamides as tissue transglutaminase inhibitors” (RSC Med Chem, 2022)
Active and inactive are the calls of the source. No cut-off for these calls is given here.

Key:
[1] = biological target: T1, Protein-glutamine gamma-glutamyltransferase (Homo sapiens) (UniProt P21980); assay: Inhibition of recombinant human TG2 expressed in Escherichia coli assessed as Kinact using Cbz-Glu(gamma-p-nitrophenyl ester)Gly (AL5) as substrate by colorimetric assay
T1 sequence (whole entry): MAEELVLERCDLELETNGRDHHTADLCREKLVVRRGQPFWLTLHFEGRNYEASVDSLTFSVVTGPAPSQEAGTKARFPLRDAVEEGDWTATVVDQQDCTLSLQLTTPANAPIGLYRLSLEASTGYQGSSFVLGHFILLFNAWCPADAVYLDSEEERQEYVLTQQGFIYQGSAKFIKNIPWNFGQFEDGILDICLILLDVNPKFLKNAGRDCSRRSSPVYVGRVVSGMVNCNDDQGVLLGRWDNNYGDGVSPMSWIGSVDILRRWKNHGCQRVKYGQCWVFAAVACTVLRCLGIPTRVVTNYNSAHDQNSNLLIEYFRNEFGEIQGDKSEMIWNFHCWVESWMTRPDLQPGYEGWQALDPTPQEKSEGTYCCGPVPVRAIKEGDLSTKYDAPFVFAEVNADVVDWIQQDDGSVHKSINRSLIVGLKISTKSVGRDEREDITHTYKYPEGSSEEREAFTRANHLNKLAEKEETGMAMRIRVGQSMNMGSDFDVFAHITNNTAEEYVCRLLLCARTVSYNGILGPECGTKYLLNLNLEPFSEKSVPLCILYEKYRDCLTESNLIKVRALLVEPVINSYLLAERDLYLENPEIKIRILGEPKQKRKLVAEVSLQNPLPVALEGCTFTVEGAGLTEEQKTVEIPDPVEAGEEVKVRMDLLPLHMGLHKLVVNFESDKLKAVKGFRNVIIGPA
Method in brief: (§1)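 Kitz–Wilson conditions, triplicate, 25 °C: 50 mM MOPS pH 6.9, 7.5 mM CaCl2, 100 μM AL5, inhibitor 0.5–900 μM (varies by inhibitor), DMSO ≤5% v/v final; started with 5 mU/mL TG2; p-nitrophenolate read at 405 nm for 20 min. Mono-exponential fits give kobs; kobs vs [I] fitted to saturation model with α = 1+[S]/KM (KM 10 μM), giving kinact and KI; double reciprocal if unsaturated.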

[2] = biological target: T2, Protein-glutamine gamma-glutamyltransferase (Homo sapiens, UniProt P21980); assay: Inhibition of recombinant human TG2 expressed in Escherichia coli assessed as inhibition constant using Cbz-Glu(gamma-p-nitrophenyl ester)Gly (AL5) as substrate by colorimetric assay; method in brief: as §1
T2 sequence (P21980 whole entry): T1 sequence (whole entry)

[3] = biological target: T1, Protein-glutamine gamma-glutamyltransferase (Homo sapiens); assay: Inhibition of recombinant human TG2 expressed in Escherichia coli assessed as Kinact/Ki ratio using Cbz-Glu(gamma-p-nitrophenyl ester)Gly (AL5) as substrate by colorimetric assay; method in brief: as §1
[4] = biological target: T1, Protein-glutamine gamma-glutamyltransferase (Homo sapiens); assay: Inhibition of GTP binding to recombinant human TG2 expressed in Escherichia coli incubated for 30 mins by GTP-gamma-S BODIPY assay

SMILES	Kinact [1] [min⁻¹]	Ki [2] [µM]	Ratio [3]	inhibition [4]
C=CC(=O)NCCCC(=O)N1CCN(C(=O)c2cccc3ccccc23)CC1	0.45	134	3.3 10^3/M/min	
C=CC(=O)NCCCCCC(=O)N1CCN(C(=O)C23CC4CC(CC(C4)C2)C3)CC1	0.36	38	9.5 10^3/M/min	
C=CC(=O)NCC(=O)N1CCN(S(=O)(=O)c2cccc3c(N(C)C)cccc23)CC1	2.25	1.49	1510 10^3/M/min	Active
C=CC(=O)NCCCCCC(=O)N1CCN(S(=O)(=O)c2cccc3c(N(C)C)cccc23)CC1	0.23	27.4	8.6 10^3/M/min	
C=CC(=O)NCCC(=O)N1CCN(C(=O)c2cccc3ccccc23)CC1	0.13	51.6	2.4 10^3/M/min	
C=CC(=O)NCCCC(=O)N1CCN(S(=O)(=O)c2cccc3c(N(C)C)cccc23)CC1	0.54	74.2	7.3 10^3/M/min	
C=CC(=O)NCCCCC(=O)N1CCN(S(=O)(=O)c2cccc3c(N(C)C)cccc23)CC1	0.55	42	13.1 10^3/M/min	
C=CC(=O)NCCC(=O)N1CCN(S(=O)(=O)c2cccc3c(N(C)C)cccc23)CC1	0.25	64.5	3.9 10^3/M/min	

More lines, in order of falling Ki [2], values ahead:

Kinact [1] [min⁻¹]	Ki [2] [µM]	Ratio [3]	inhibition [4]	SMILES
0.44	142	3.1 10^3/M/min		C=CC(=O)NCCCCC(=O)N1CCN(C(=O)c2cccc3ccccc23)CC1
0.46	109	4.2 10^3/M/min		C=CC(=O)NCCCCCC(=O)N1CCN(C(=O)c2cccc3ccccc23)CC1
0.69	25	27.5 10^3/M/min	Active	C=CC(=O)NCC(=O)N1CCN(C(=O)c2cccc3ccccc23)CC1
0.7	6.51	108 10^3/M/min	Active	C=CC(=O)NCC(=O)N1CCN(S(=O)(=O)c2cccc3ccccc23)CC1
0.19	4.5	41.9 10^3/M/min		C=CC(=O)NCCCCC(=O)N1CCN(C(=O)C23CC4CC(CC(C4)C2)C3)CC1
1.34	3.2	412 10^3/M/min	Active	C=CC(=O)NCC(=O)N1CCN(C(=O)C23CC4CC(CC(C4)C2)C3)CC1
